RanGTP-Impb inh: inhibitors of RanGTP-importin-beta interaction, primary screen, biochemical, FRET, CFP-Ran, YFP-importin-beta, homogeneous | Ran GTPase (GTP-bound) - importin-beta complex | cell-free CFP-Ran/YFP-importin-beta FRET ratio | inhibition, % (concentration not given with the values) | 1.1% of 300,000 active;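 active = more than half of the replicate wells show a fall in the fluorescence ratio signal beyond about 16%, limit read from the data, passing the limit was not always enough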;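 note: 0% = DMSO wells and 100% = Ran loaded with GDP instead of GTP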
Runt-CBFb FRET: inhibitors of RUNX1 Runt–CBFb binding, primary screen, biochemical, FRET, Cerulean-Runt, Venus-CBFb, uHTS; Runt-related transcription factor 1 (Homo sapiens) + Core-binding factor subunit beta …; Cerulean-Runt/Venus-CBFb FRET ratio 530/480, 1 h; inhibition, % at 20 µM; 0.46% of 220,000 active; AID 1496, 2009;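 active = inhibition over about 50% at 20 µM in the single-dose screen, limit read from the data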;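 note: 0% = DMSO wells and 100% = excess unlabeled CBFb competitor control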
Target sequence (Q01196 whole entry, looked up): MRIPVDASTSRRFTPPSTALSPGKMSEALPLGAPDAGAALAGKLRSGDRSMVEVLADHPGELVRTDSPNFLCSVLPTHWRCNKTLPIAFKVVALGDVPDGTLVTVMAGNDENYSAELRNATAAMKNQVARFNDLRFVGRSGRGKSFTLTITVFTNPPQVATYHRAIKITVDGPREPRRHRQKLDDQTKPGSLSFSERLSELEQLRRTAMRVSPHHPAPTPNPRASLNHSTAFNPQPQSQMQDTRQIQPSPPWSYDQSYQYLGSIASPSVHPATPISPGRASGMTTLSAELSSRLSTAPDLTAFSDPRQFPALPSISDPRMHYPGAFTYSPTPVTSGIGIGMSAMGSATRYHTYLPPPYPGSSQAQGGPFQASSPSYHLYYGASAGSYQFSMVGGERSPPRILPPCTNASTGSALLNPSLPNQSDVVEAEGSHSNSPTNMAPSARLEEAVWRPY
Target sequence (Q13951 whole entry, looked up): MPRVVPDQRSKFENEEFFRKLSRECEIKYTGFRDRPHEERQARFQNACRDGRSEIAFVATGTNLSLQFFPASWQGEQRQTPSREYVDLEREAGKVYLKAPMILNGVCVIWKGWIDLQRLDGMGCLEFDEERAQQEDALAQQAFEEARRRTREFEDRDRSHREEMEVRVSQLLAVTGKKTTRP
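Assay system: Cerulean-Runt domain / Medium: Tris 50 mM pH 7.5, KCl, K2SO4, 0.01% BSA / Timing: protein complex preformed 1 h, compound exposure 1 h, room temperature, dark / Measured by: FRET, excitation 422 nm, emission at 530 and 480 nm / Evaluation: loss of energy transfer signal / Control set: 5 µM unlabeled CBFb as full-inhibition high control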
CaV13 FRET inh: Disruptors of the CACNA1D IQ motif to Ca2+-dependent inactivation inhibitor domain association, primary screening, Förster resonance energy transfer in intact living … | HEK cells, CFP/YFP FRET ICDI-IQ, plate reader, 10 min; percent FRET-ratio fall versus neutral wells | inhibition, % at 12.3 µM | 0.098% of 340,000 active | AID 743397;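 active = mean replicate inhibition of at least 30% and at least 1% of replicates passing that level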;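 note: 0% = median of the neutral control wells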
Hck Nef HTS: inhibitors of Nef-activated human Hck kinase, primary screen, biochemical, Z-Lyte FRET, 384-well, Hck-YEEI. Recombinant Hck-YEEI plus Nef, Z-Lyte FRET kinase assay. inhibition, % at 20 µM. 0.68% of 220,000 active. AID 463187, 2010;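 active = Hck-Nef kinase inhibition above about 50%, limit read from the data; inactive = inhibition below that limit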;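 note: 0% = DMSO with Hck plus Nef and 100% = Hck alone without Nef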
Runt-SMMHC FRET: inhibitors of RUNX1 Runt–CBFb-SMMHC binding, primary screen, biochemical, FRET, Cerulean-Runt, Venus-CBFb-SMMHC, uHTS | Cerulean-Runt/Venus-CBFb-SMMHC FRET ratio 530/480, 1 h | inhibition, % at 20 µM | 0.74% of 220,000 active | AID 1434, 2008;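 active = mean inhibition across duplicate retests at 20 µM reaching about 50%, limit read from the data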;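 note: 0% = DMSO wells and 100% = wells with excess untagged CBFb-SMMHC; inhibitors lower the FRET ratio by blocking Runt binding to CBFb-SMMHC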
YIC FRET counter: YIC intramolecular FRET probe signal interference, dose response, counter-screen for RanGTP-importin-beta inhibitor project, biochemical, fluorescence FRET. shares compounds with RanGTP-Impb inh. Purified YIC probe, intramolecular FRET ratio YFP/CFP. IC50, µM. 40% of 1,000 active. AID 435026, 2010;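 active = fitted half-maximal inhibitory concentration no more than tenfold above the top dose tested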
* = called active by the depositor; · = no result shown. An excerpt weighted towards active compounds, which were near 1.5% of everything screened.

SMILES | RanGTP-Impb inh | Runt-CBFb FRET | CaV13 FRET inh | Hck Nef HTS | Runt-SMMHC FRET | YIC FRET counter
CN(C(=O)c1cc(S(=O)(=O)N2CCc3ccccc32)cn1C)C1CCCCC1 | 0 | · | -9 | · | · | ·
CC(Cl)=CCn1c(NCCc2ccccc2)nc2c1c(=O)n(C)c(=O)n2C | · | · | -3 | · | · | ·
O=C(/C=C/c1ccco1)N1CCN(c2ccc(F)cc2)CC1 | 6 | 5 | -17 | 1 | 1 | ·
CC(=O)N1c2ccc(S(=O)(=O)N3CCC(C(=O)Nc4cccc(Cl)c4)CC3)cc2CC1C (centres undefined) | 25* | · | -7 | · | · | >50
Cc1cc(N2C(=O)C(O)=C(C(=O)c3cc4ccccc4o3)C2c2cccc(Cl)c2)no1 (centres undefined) | 25* | · | -2 | · | · | 7.4*
O=[N+]([O-])c1ccc(CSCc2ccc([N+](=O)[O-])cc2)cc1 | · | · | -7 | · | · | ·
CCN(CC)Cc1c(O)ccc2c(C)c(CC(=O)OC)c(=O)oc12 | 32* | 117* | -5 | 73* | 80* | 14*
O=C(Cc1c2ccccc2nc2ccccc12)c1ccccc1 | 22* | 126* | -4 | 7 | 115* | >50
Cc1cccn2c(=O)nc(SCC(=O)Nc3ccc4c(c3)OCO4)nc12 | 3 | · | -7 | · | · | ·
CCCCn1c(CNC(=O)c2cccs2)nc2ccccc21 | -4 | · | -6 | 1 | 3 | ·
COC(=O)Cc1c(C)c2ccc(O)c(CNCc3ccc(OC)c(OC)c3)c2oc1=O | 33* | · | 0 | · | · | 7.3*
Oc1ccc(-c2[nH]ncc2-c2cccc3cccnc23)c(O)c1 | 17* | 0 | -2 | 0 | 2 | >50
O=[N+]([O-])c1cc(CN2CCCC2)ccc1Sc1ccc(Cl)cc1 | 19* | -1 | 0 | 9 | 1 | >50
O=c1cc(N2CCC(Cc3ccccc3)CC2)[nH]c(=O)n1C1CCCCC1 | 22* | -5 | -5 | 0 | 1 | >50
COc1cc(C2C3CN(C)CC=C3C(C#N)=C(N)C2(C#N)C#N)ccc1OC(C)C (centres undefined) | 39* | 88* | -6 | 6 | 39 | 3.3*
COc1ccc(-n2c(=S)[nH]c3cc(C(=O)NCc4ccco4)ccc3c2=O)cc1OC | 1 | -1 | 0 | 5 | -8 | ·
CC(=O)N1CCN(C(=O)c2cccc(S(=O)(=O)N3CCOCC3)c2)CC1 | · | · | -6 | · | · | ·
CN1CCN(Cc2c(O)ccc3c(-c4ccccc4)cc(=O)oc23)CC1 | -2 | -16 | -9 | 2 | 118 | ·
CC(C)CC1NC(=O)c2cc(Cl)ccc2-n2c1nc1cc(F)ccc1c2=O (centres undefined) | · | · | -11 | · | · | ·
CC1CN(Cc2cc(=O)oc3cc(O)ccc23)CC(C)O1 (centres undefined) | 19* | · | -4 | · | · | 16*
CN(CC(=O)Nc1ccccc1Br)C(=O)c1ccc2c(=O)n3c(nc2c1)CCC3 | · | · | -13 | · | · | ·
CCOC(=O)C1=C(C)NC2=C(C(=O)C(C(=O)OCC)C(c3ccccc3OC)C2)C1c1ccccn1 (centres undefined) | 18* | 21 | 2 | 34 | 83* | 23*
CCOC(=O)N1CCN=C1SCc1ccc(Cl)c(Cl)c1 | 2 | -3 | 6 | -7 | -2 | ·
O=C(C[n+]1ccc2ccccc2c1)c1cccc2ccccc12 | -6 | 0 | -3 | 20 | 1 | ·

Compound activity deposited in PubChem by several laboratories.
